# Source: PMC2633472 (European journal of pharmacology, 2008)
# Entries after “also recorded” stand apart in the source; their conditions may differ.
# Experiments:
# [1] = system: Sprague-Dawley rats; assay: MCH-induced food intake in satiated rats; type: in vivo, rat; conditions: 2 nmole i.c.v.
# Outline: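 Cannulated male Sprague-Dawley rats were kept in wire-bottom cages >3 weeks and screened by drinking >5 ml/1 h after 50 ng angiotensin II. Satiated rats got 10 μl i.c.v. over 2 min at 7–8 a.m.: aCSF, MCH 2 nmole, or MCH plus test compound (1 or 5 nmole). Vehicles were DMSO-matched (up to 5% v/v). Food came 10 min later; cumulative intake over 4 h; ANOVA/Bonferroni.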
# [2] = system: Sprague-Dawley rats; assay: Conditioned taste aversion test; type: in vivo, rat
# [3] = biological target: Prostanoid EP4 (Homo sapiens, UniProt P35408); assay: Radioligand displacement; type: binding
# [4] = biological target: T1, rat MCH1 receptor (Rattus norvegicus, UniProt P97639); assay: MCH-induced Ca2+ mobilization; type: cell-based
# [5] = biological target: Dopamine D2s (Homo sapiens, UniProt P14416); assay: Radioligand displacement; type: binding
# [6] = biological target: Opiate κ (KOR) (Homo sapiens, UniProt P41145); assay: Selectivity FLIPR activity assay; type: cell-based
# Outline: (§1)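 Calcium FLIPR format: receptor-expressing cells were loaded 1 h at 37°C with fluo-4 in Hanks' balanced salt solution plus 20 mM HEPES (pH 7.4). Receptor activation was then measured as intracellular Ca2+ fluorescence in the presence of increasing test compound concentrations. The top concentration reported was 10 uM.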
# [7] = biological target: T1, rat MCH1 receptor; type: binding
# [8] = biological target: Phorobol Ester; assay: Radioligand displacement; conditions: read-out: BINDING Phorobol Ester; displacement of specific radioactive ligand
# [9] = biological target: Opiate μ (OP3, MOP) (Homo sapiens, UniProt P35372); assay: Radioligand displacement; type: binding
# [10] = biological target: Transporter, Norepinephrine (NET) (Homo sapiens, UniProt P23975); assay: Radioligand displacement; type: binding
# [11] = biological target: Nicotinic Acetylcholine α1, Bungarotoxin (Homo sapiens, UniProt P02708+P07510+Q07001); assay: biochemical; type: binding
# [12] = biological target: Orexin 1R (Homo sapiens, UniProt O43613); assay: Selectivity FLIPR activity assay; type: cell-based
# Outline: as §1
# [13] = biological target: Adenosine A2A (Homo sapiens, UniProt P29274); assay: Radioligand displacement; type: binding
# [14] = biological target: GPR103 (Homo sapiens, UniProt Q96P65); assay: Radioligand displacement; type: binding
# [15] = Pharmacokinetics in rats after intravenous administration; type: in vivo; conditions: rat, plasma, 5 mg/kg
# [16] = biological target: GPR10 (Homo sapiens, UniProt P49683); assay: Selectivity FLIPR activity assay; type: cell-based
# Outline: as §1
# [17] = biological target: Histamine H1 (Homo sapiens, UniProt P35367); assay: Radioligand displacement; type: binding
# [18] = biological target: Muscarinic M2 (Homo sapiens, UniProt P08172); assay: Radioligand displacement; type: binding
# [19] = biological target: hERG channel (Homo sapiens, UniProt Q12809); assay: in vitro hERG electrophysiology assay; type: cell-based
# [20] = biological target: NPY2R (Homo sapiens, UniProt P49146); assay: Selectivity FLIPR activity assay; type: cell-based
# Outline: as §1
# [21] = biological target: Adrenergic β1/β2; assay: Radioligand displacement; conditions: read-out: BINDING Adrenergic β1/β2; displacement of specific radioactive ligand
# [22] = biological target: Dopamine D1 (Homo sapiens, UniProt P21728); assay: Radioligand displacement; type: binding
# [23] = biological target: Muscarinic M3 (Homo sapiens, UniProt P20309); assay: Radioligand displacement; type: binding
# [24] = system: Sprague-Dawley rats; assay: Spontaneous locomotor activity; type: in vivo, rat
# Outline: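 Cannulated male Sprague-Dawley rats were acclimatized 60 min to a novel home cage, removed, given vehicle or 5 nmole test compound i.c.v., and returned at once. An infrared beam monitor (4 × 8 frame) recorded 60 min. Beam breaks changing location counted as ambulatory; all others as non-ambulatory fine movement. n=10.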
# [25] = biological target: Rolipram; assay: Radioligand displacement; conditions: read-out: BINDING Rolipram; displacement of specific radioactive ligand
# [26] = biological target: Adenosine A1 (Homo sapiens, UniProt P30542); assay: Radioligand displacement; type: binding
# [27] = biological target: MCH2R (Homo sapiens, UniProt Q969V1); assay: Selectivity FLIPR activity assay; type: cell-based
# Outline: as §1
# hERG channel, sequence (Q12809 whole entry): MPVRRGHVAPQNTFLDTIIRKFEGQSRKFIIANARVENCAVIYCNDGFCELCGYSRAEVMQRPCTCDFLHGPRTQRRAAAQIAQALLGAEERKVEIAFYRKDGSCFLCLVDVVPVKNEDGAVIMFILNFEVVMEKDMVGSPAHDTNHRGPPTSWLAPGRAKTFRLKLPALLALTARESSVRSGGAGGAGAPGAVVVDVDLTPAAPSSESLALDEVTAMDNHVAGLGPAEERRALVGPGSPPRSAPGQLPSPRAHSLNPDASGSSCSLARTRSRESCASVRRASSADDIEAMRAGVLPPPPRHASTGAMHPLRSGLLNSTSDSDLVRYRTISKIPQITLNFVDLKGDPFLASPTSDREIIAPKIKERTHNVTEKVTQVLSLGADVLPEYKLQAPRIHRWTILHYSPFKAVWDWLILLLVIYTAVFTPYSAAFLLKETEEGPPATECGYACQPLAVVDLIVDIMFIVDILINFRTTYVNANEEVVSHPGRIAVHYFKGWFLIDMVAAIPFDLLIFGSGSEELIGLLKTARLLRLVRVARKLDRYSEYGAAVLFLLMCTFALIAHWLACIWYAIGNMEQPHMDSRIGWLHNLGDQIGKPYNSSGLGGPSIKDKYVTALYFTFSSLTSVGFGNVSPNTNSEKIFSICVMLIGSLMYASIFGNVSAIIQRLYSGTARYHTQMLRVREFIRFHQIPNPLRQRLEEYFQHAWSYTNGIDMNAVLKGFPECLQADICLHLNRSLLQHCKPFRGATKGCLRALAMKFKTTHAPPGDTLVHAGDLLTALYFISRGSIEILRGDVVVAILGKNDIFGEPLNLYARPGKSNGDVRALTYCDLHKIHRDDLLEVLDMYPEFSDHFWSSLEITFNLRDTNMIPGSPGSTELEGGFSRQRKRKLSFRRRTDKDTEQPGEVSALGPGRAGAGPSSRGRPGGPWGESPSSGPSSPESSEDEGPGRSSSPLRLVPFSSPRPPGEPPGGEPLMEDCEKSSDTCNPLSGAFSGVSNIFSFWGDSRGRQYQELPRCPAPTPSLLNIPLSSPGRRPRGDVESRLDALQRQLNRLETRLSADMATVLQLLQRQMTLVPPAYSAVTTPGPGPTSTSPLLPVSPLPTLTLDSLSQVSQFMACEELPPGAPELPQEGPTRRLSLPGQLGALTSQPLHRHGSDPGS
# T1 sequence (P97639 whole entry): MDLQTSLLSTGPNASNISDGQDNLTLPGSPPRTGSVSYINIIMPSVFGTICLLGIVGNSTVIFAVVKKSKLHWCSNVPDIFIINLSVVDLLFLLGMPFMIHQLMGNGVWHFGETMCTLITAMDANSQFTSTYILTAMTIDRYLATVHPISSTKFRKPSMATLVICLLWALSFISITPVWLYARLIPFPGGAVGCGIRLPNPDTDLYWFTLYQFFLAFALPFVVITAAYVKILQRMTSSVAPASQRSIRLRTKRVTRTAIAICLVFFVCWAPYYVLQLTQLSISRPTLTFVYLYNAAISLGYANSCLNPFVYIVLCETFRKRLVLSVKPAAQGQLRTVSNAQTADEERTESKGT
# Muscarinic M2, sequence (P08172 whole entry): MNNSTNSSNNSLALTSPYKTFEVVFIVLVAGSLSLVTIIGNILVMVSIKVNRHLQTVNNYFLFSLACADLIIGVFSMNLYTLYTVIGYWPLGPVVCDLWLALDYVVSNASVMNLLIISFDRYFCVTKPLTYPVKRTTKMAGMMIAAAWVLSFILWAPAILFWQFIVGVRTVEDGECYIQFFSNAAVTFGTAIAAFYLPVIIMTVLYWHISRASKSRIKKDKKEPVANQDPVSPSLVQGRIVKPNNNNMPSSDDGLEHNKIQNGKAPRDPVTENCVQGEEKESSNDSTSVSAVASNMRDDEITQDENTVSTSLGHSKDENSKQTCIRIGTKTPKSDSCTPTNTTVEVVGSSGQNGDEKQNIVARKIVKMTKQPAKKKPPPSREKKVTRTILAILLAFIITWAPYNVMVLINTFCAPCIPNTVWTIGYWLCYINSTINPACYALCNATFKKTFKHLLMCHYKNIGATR
# GPR103, sequence (Q96P65 whole entry, species assumed): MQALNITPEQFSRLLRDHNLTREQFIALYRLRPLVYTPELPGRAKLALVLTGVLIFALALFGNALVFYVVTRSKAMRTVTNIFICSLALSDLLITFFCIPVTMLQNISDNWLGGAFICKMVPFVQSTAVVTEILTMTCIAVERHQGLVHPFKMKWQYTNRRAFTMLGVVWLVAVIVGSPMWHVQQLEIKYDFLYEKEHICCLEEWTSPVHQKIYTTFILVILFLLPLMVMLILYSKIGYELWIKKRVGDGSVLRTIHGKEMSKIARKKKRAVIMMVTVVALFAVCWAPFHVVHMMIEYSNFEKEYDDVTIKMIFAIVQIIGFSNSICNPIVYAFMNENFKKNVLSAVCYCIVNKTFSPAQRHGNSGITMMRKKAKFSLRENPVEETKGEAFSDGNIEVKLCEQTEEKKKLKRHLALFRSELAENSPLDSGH
# MCH2R, sequence (Q969V1 whole entry): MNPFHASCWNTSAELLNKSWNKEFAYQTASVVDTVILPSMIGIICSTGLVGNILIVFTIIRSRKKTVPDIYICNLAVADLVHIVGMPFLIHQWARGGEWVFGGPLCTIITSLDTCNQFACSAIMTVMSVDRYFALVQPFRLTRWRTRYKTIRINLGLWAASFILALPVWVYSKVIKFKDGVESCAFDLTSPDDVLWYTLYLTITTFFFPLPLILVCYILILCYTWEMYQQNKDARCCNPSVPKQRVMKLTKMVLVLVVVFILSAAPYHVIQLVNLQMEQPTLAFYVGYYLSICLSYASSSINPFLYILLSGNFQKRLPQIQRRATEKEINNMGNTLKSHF
# Muscarinic M3, sequence (P20309 whole entry): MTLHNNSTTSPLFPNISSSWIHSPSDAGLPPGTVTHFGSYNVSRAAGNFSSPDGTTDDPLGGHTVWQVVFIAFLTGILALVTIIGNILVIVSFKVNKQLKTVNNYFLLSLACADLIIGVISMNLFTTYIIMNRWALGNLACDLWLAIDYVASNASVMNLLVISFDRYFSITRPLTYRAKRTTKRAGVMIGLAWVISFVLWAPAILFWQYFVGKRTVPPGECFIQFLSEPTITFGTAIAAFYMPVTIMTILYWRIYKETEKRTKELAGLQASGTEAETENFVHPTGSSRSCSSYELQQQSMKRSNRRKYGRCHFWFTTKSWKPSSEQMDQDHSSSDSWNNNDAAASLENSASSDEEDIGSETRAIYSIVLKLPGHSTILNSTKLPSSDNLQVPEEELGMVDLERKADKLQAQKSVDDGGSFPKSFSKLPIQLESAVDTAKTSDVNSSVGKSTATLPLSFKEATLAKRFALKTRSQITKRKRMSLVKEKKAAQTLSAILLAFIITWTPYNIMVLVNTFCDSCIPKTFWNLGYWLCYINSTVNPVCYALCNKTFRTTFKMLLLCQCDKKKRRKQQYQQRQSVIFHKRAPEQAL
# GPR10, sequence (P49683 whole entry, species assumed): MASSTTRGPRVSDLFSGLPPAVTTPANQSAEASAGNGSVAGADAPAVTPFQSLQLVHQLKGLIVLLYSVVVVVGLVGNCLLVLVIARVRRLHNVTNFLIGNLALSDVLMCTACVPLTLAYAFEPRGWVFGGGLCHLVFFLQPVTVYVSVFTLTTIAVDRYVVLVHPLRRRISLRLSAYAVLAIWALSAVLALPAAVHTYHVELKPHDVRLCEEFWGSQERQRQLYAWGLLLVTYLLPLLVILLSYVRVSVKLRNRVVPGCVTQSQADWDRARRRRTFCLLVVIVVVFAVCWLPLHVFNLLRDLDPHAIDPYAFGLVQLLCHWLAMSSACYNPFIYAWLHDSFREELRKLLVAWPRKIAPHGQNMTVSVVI
# Adenosine A1, sequence (P30542 whole entry): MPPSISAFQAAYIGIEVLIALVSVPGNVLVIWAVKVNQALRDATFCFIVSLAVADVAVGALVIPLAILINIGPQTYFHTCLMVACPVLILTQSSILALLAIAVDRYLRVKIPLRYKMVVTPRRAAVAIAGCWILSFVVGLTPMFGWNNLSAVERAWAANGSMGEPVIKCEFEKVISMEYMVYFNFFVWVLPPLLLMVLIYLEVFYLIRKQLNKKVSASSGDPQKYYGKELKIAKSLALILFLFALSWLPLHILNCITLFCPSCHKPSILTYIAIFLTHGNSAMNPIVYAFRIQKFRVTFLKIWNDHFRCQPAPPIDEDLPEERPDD
# Dopamine D1, sequence (P21728 whole entry): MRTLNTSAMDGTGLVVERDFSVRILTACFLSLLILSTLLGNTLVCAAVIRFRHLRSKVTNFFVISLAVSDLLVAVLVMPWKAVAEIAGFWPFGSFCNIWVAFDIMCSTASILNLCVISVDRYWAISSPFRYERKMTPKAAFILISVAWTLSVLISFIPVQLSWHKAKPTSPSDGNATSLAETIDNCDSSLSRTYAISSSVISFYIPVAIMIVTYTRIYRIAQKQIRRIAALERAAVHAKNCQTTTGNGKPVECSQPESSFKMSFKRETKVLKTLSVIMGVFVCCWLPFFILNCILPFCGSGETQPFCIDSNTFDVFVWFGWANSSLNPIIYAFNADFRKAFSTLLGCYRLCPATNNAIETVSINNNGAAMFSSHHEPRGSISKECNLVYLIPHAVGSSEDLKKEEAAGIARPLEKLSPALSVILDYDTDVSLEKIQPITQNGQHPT
# NPY2R, sequence (P49146 whole entry, species assumed): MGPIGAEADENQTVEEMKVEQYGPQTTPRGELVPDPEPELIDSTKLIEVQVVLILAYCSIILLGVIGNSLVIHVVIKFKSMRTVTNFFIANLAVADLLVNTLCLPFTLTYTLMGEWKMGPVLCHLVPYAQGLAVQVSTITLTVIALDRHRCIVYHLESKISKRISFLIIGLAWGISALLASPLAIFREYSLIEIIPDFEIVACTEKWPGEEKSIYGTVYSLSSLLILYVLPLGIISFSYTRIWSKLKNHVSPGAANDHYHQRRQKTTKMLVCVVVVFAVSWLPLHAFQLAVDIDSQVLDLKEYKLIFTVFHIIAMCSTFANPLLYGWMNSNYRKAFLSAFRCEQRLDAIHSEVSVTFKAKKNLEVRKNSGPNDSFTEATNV
structure (smiles),measurement,setting,value
"CSCC[C@@H]1NC(=O)[C@@H](NC(=O)[C@H](CCCNC(=N)N)NC(=O)[C@H](CC(C)C)NC(=O)[C@H](CCSC)NC(=O)[C@H](CC(=O)O)NC(=O)[C@H](Cc2ccccc2)NC(=O)[C@@H](N)CC(=O)O)CSSC[C@@H](C(=O)N[C@@H](Cc2c[nH]c3ccccc23)C(=O)N[C@@H](CCC(N)=O)C(=O)N[C@H](C(=O)O)C(C)C)NC(=O)[C@@H]2CCCN2C(=O)[C@H](CCCNC(=N)N)NC(=O)[C@H](Cc2ccc(O)cc2)NC(=O)[C@H](C(C)C)NC(=O)[C@H](CCCNC(=N)N)NC(=O)CNC(=O)[C@H](CC(C)C)NC1=O [MCH, Melanin-concentrating hormone]",feeding after intracerebroventricular injection,[1],induced rapid and robust feeding
"[Cl-].[Li+] [LiCl, Lithium chloride, reference compound]",taste aversion effect,"[2]; 300 mg/kg, i.p., positive control, P<0.01 vs. vehicle group",robust taste aversion effect
"C[C@@H](CNCc1ccccc1)N1C[C@H](CCCNC(=N)N)N(CCc2cccc(F)c2)C1=S [TPI 1361-17, N-(3-{(4S)-1-[(1S)-2-(benzylamino)-1-methylethyl]-3-[2-(3-fluorophenyl)ethyl]-2-thioxoimidazolidin-4-yl}propyl)guanidine]",IC50,[3],> 1000 nM
same,pA2 (Schild regression),[4]; MCH dose response curves with increasing concentrations of antagonist,9.43
same,effect on basal Ca2+ level by itself,"[4]; compound alone, no MCH",did not change the basal Ca^2+ level
same,Schild regression slope,[4]; r^2 = 0.975,1.085 ± 0.010
same,IC50,[5],> 1000 nM
same,selectivity for MCH1 receptor compared to kappa opioid receptors,[6],"more than 1,000 fold"
same,IC50,[7],31.8 ± 8.66 nM
same,displacement of the binding of [125I] MCH,[7]; rat MCH1 receptor membranes,completely displaced
same,IC50,[8],> 1000 nM
same,IC50,[9],> 1000 nM
same,IC50,[10],> 1000 nM
same,IC50,[11],> 1000 nM
same,selectivity for MCH1 receptor compared to orexin 1R,[12],"more than 1,000 fold"
same,IC50,[13],> 1000 nM
same,IC50,[14],> 1000 nM
same,Tmax,[15],4.98 min
same,AUC(0-inf),"[15]; AUC0-∞ (mean value), intravenous, mean",2440 ng·h/mL
same,half-life,"[15]; plasma elimination half-life (mean value), intravenous, mean",2.7 h
same,selectivity for MCH1 receptor compared to prolactin releasing peptide receptor,[16],"more than 1,000 fold"
same,IC50,[17],> 1000 nM
same,IC50,[18],> 1000 nM
same,IC50,[19],> 10000 nM
same,activity in a hERG channel assay,[19]; result in words,not show activity; also recorded: no activity was detected
same,selectivity for MCH1 receptor compared to neuropeptide Y2,[20],"more than 1,000 fold"
same,aversive effect in taste aversion test,"[2]; 10 nmole, i.c.v., saccharin preference",did not result in any aversive effect
same,IC50,[21],> 1000 nM
same,IC50,[22],> 1000 nM
same,IC50,[23],> 1000 nM
same,ambulatory and non-ambulatory movements vs vehicle,"[24]; five nmole i.c.v., monitored for 60 minutes",no significant differences
same,detectable changes in movement,[24]; five or one nmole i.c.v.,did not exhibit any detectable changes in movement
same,IC50,[25],> 1000 nM
same,IC50,[26],> 1000 nM
same,selectivity for MCH1 receptor compared to human MCH2 receptor,[27],"more than 1,000 fold"
